From ChEMBL document CHEMBL4138082 (Eur J Med Chem, 2017)

Legend:
PC-3 = experiment: Antiproliferative activity against human PC3 cells after 72 hrs by MTT assay; type: functional, cell-based; settings: PC-3, 72 h
Summary of the method: (§1)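 MTT assay. Cells were seeded and grown 24 h at 37 °C in 5% CO2, then exposed to compound or left untreated for 72 h. MTT (5 mg/mL stock) was added for 4 h and the formazan dissolved in DMSO. OD was read at 570 nm. IC50 is the concentration giving 50% growth inhibition, reported as mean ± SD of three independent experiments. Vehicle reference was 0.1% DMSO.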

L02 = experiment: Cytotoxicity against human L02 cells assessed as reduction in cell viability after 72 hrs by MTT assay; type: cell-based; settings: L02, 72 h; summary of the method: as §1
[1] = Selectivity index, ratio of IC50 for human L02 cells to IC50 for human HepG2 cells; type: toxicity; settings: L02 cells and HepG2 cells, read-out: Ratio IC50
Summary of the method: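 MTT assay: cells grown 24 h at 37 °C, 5% CO2, then exposed 72 h; MTT (5 mg/mL) added for 4 h, formazan dissolved in DMSO, OD read at 570 nm. Vehicle 0.1% DMSO. Three independent experiments.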

HepG2 = experiment: Antiproliferative activity against human HepG2 cells after 72 hrs by MTT assay; type: functional, cell-based; settings: HepG2, 72 h; summary of the method: as §1
HT-29 = experiment: Antiproliferative activity against human HT-29 cells after 72 hrs by MTT assay; type: functional, cell-based; settings: HT-29, 72 h; summary of the method: as §1
[2] = Drug metabolism in human HepG2 cells assessed as NO release by measuring nitrite formation at 100 uM after 1 hr by Griess assay; type: ADME, cell-based; settings: hepg2, 1 h
Summary of the method: (§2)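 HepG-2 or L-02 cells were exposed to 100 µM of each compound for 60 min and then harvested. Lysates were mixed with Griess reagent for 10 min at 37 °C and absorbance was read at 550 nm. NO release is expressed as nitrite, reported as mean ± SD of three independent experiments.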

[3] = Drug metabolism in human L02 cells assessed as NO release by measuring nitrite formation at 100 uM after 1 hr by Griess assay; type: ADME, cell-based; settings: l02, 1 h; summary of the method: as §2

## C[C@H]1CCC/C=C/[C@@H]2C[C@H](OC(=O)CCC(=O)O)C[C@H]2[C@H](O)/C=C/C(=O)O1
PC-3
  IC50: 1600 nM
L02
  IC50: 9500 nM
[1]
  selectivity ratio: 6
HepG2
  IC50: 1600 nM
HT-29
  IC50: 6300 nM

## O=C(O)CCC(=O)OCCCOc1no[n+]([O-])c1S(=O)(=O)c1ccccc1
PC-3
  IC50: > 10000 nM
L02
  IC50: 29000 nM
[1]
  selectivity ratio: 5
HepG2
  IC50: 6400 nM
HT-29
  IC50: > 10000 nM

## O=C(O)CCC(=O)OCCOc1no[n+]([O-])c1S(=O)(=O)c1ccccc1
PC-3
  IC50: 3800 nM
L02
  IC50: 36000 nM
HepG2
  IC50: > 10000 nM
HT-29
  IC50: > 10000 nM

## C[C@H]1CCC/C=C/[C@@H]2C[C@H](OC(=O)CCC(=O)OCCCOc3no[n+]([O-])c3S(=O)(=O)c3ccccc3)C[C@H]2[C@H](O)/C=C/C(=O)O1
PC-3
  IC50: 730 nM
L02
  IC50: 7800 nM
[1]
  selectivity ratio: 6
HepG2
  IC50: 1300 nM
HT-29
  IC50: 910 nM

## O=C(O)c1ccccc1C(=O)OCCCOc1no[n+]([O-])c1S(=O)(=O)c1ccccc1
PC-3
  IC50: 4900 nM
L02
  IC50: 40000 nM
HepG2
  IC50: > 10000 nM
HT-29
  IC50: > 10000 nM

## C[C@H]1CCC/C=C/[C@@H]2C[C@H](OC(=O)CCCC(=O)OCCOc3no[n+]([O-])c3S(=O)(=O)c3ccccc3)C[C@H]2[C@H](O)/C=C/C(=O)O1
PC-3
  IC50: 59 nM
L02
  IC50: 5100 nM
[1]
  selectivity ratio: 6
HepG2
  IC50: 820 nM
[2]
  Drug metabolism: 65.2 µM
HT-29
  IC50: 180 nM
[3]
  Drug metabolism: 14.6 µM

## C[C@H]1CCC/C=C/[C@@H]2C[C@H](OC(=O)CCCC(=O)OCCCOc3no[n+]([O-])c3S(=O)(=O)c3ccccc3)C[C@H]2[C@H](OC(=O)CCCC(=O)OCCCOc2no[n+]([O-])c2S(=O)(=O)c2ccccc2)/C=C/C(=O)O1
PC-3
  IC50: 83 nM
L02
  IC50: 5100 nM
[1]
  selectivity ratio: 13
HepG2
  IC50: 380 nM
[2]
  Drug metabolism: 92.3 µM
HT-29
  IC50: 620 nM
[3]
  Drug metabolism: 23.4 µM

## C[C@H]1CCC/C=C/[C@@H]2C[C@H](OC(=O)CCC(=O)OCCOc3no[n+]([O-])c3S(=O)(=O)c3ccccc3)C[C@H]2[C@H](O)/C=C/C(=O)O1
PC-3
  IC50: 140 nM
L02
  IC50: 5200 nM
[1]
  selectivity ratio: 6
HepG2
  IC50: 910 nM
HT-29
  IC50: 460 nM

## C[C@H]1CCC/C=C/[C@@H]2C[C@H](O)C[C@H]2[C@H](OC(=O)c2ccccc2C(=O)OCCOc2no[n+]([O-])c2S(=O)(=O)c2ccccc2)/C=C/C(=O)O1
PC-3
  IC50: 110 nM
L02
  IC50: 5700 nM
[1]
  selectivity ratio: 7
HepG2
  IC50: 820 nM
HT-29
  IC50: 400 nM

## C[C@H]1CCC/C=C/[C@@H]2C[C@H](OC(=O)c3ccccc3C(=O)OCCCOc3no[n+]([O-])c3S(=O)(=O)c3ccccc3)C[C@H]2[C@H](OC(=O)c2ccccc2C(=O)OCCCOc2no[n+]([O-])c2S(=O)(=O)c2ccccc2)/C=C/C(=O)O1
PC-3
  IC50: 1300 nM
L02
  IC50: 9800 nM
[1]
  selectivity ratio: 2
HepG2
  IC50: 4000 nM
HT-29
  IC50: 4400 nM

## C[C@H]1CCC/C=C/[C@@H]2C[C@H](O)C[C@H]2[C@H](OC(=O)CCC(=O)OCCOc2no[n+]([O-])c2S(=O)(=O)c2ccccc2)/C=C/C(=O)O1
PC-3
  IC50: 120 nM
L02
  IC50: 5000 nM
[1]
  selectivity ratio: 10
HepG2
  IC50: 510 nM
HT-29
  IC50: 230 nM

## C[C@H]1CCC/C=C/[C@@H]2C[C@H](O)C[C@H]2[C@H](O)/C=C/C(=O)O1 [BREFELDIN A]
PC-3
  IC50: 68 nM
L02
  IC50: < 0.4 nM
HepG2
  IC50: 350 nM
HT-29
  IC50: 160 nM

## O=c1[nH]cc(F)c(=O)[nH]1 [FLUOROURACIL]
HT-29
  IC50: 4900 nM

## C[C@H]1CCC/C=C/[C@@H]2C[C@H](OC(=O)CCCC(=O)OCCCOc3no[n+]([O-])c3S(=O)(=O)c3ccccc3)C[C@H]2[C@H](O)/C=C/C(=O)O1
PC-3
  IC50: 160 nM
L02
  IC50: 6700 nM
[1]
  selectivity ratio: 9
HepG2
  IC50: 750 nM
HT-29
  IC50: 1600 nM

## C[C@H]1CCC/C=C/[C@@H]2C[C@H](O)C[C@H]2[C@H](OC(=O)CCCC(=O)OCCOc2no[n+]([O-])c2S(=O)(=O)c2ccccc2)/C=C/C(=O)O1
PC-3
  IC50: 46 nM
L02
  IC50: 5100 nM
[1]
  selectivity ratio: 12
HepG2
  IC50: 410 nM
[2]
  Drug metabolism: 68.5 µM
HT-29
  IC50: 280 nM
[3]
  Drug metabolism: 13.9 µM

## C[C@H]1CCC/C=C/[C@@H]2C[C@H](O)C[C@H]2[C@H](OC(=O)CCC(=O)OCCCOc2no[n+]([O-])c2S(=O)(=O)c2ccccc2)/C=C/C(=O)O1
PC-3
  IC50: 250 nM
L02
  IC50: 6900 nM
[1]
  selectivity ratio: 9
HepG2
  IC50: 730 nM
HT-29
  IC50: 790 nM

## O=C(O)c1ccccc1C(=O)OCCOc1no[n+]([O-])c1S(=O)(=O)c1ccccc1
PC-3
  IC50: 9900 nM
L02
  IC50: 37000 nM
HepG2
  IC50: > 10000 nM
HT-29
  IC50: > 10000 nM

## C[C@H]1CCC/C=C/[C@@H]2C[C@H](O)C[C@H]2[C@H](OC(=O)c2ccccc2C(=O)OCCCOc2no[n+]([O-])c2S(=O)(=O)c2ccccc2)/C=C/C(=O)O1
PC-3
  IC50: 150 nM
L02
  IC50: 5900 nM
[1]
  selectivity ratio: 10
HepG2
  IC50: 620 nM
HT-29
  IC50: 860 nM

## O=C(O)CCCC(=O)OCCCOc1no[n+]([O-])c1S(=O)(=O)c1ccccc1
PC-3
  IC50: 3300 nM
L02
  IC50: 35000 nM
HepG2
  IC50: > 10000 nM
HT-29
  IC50: > 10000 nM

## C[C@H]1CCC/C=C/[C@@H]2C[C@H](OC(=O)c3ccccc3C(=O)OCCOc3no[n+]([O-])c3S(=O)(=O)c3ccccc3)C[C@H]2[C@H](O)/C=C/C(=O)O1
PC-3
  IC50: 64 nM
L02
  IC50: 5900 nM
[1]
  selectivity ratio: 11
HepG2
  IC50: 540 nM
HT-29
  IC50: 280 nM

## C[C@H]1CCC/C=C/[C@@H]2C[C@H](OC(=O)c3ccccc3C(=O)OCCCOc3no[n+]([O-])c3S(=O)(=O)c3ccccc3)C[C@H]2[C@H](O)/C=C/C(=O)O1
PC-3
  IC50: 95 nM
L02
  IC50: 5400 nM
[1]
  selectivity ratio: 9
HepG2
  IC50: 620 nM
HT-29
  IC50: 300 nM

## C[C@H]1CCC/C=C/[C@@H]2C[C@H](O)C[C@H]2[C@H](OC(=O)CCCC(=O)OCCCOc2no[n+]([O-])c2S(=O)(=O)c2ccccc2)/C=C/C(=O)O1
PC-3
  IC50: 95 nM
L02
  IC50: 6700 nM
[1]
  selectivity ratio: 4
HepG2
  IC50: 1800 nM
HT-29
  IC50: 5700 nM

## C[C@H]1CCC/C=C/[C@@H]2C[C@H](OC(=O)CCC(=O)OCCCOc3no[n+]([O-])c3S(=O)(=O)c3ccccc3)C[C@H]2[C@H](OC(=O)CCC(=O)OCCCOc2no[n+]([O-])c2S(=O)(=O)c2ccccc2)/C=C/C(=O)O1
PC-3
  IC50: 120 nM
L02
  IC50: 7200 nM
[1]
  selectivity ratio: 9
HepG2
  IC50: 840 nM
HT-29
  IC50: 1200 nM

## C[C@H]1CCC/C=C/[C@@H]2C[C@H](OC(=O)c3ccccc3C(=O)OCCOc3no[n+]([O-])c3S(=O)(=O)c3ccccc3)C[C@H]2[C@H](OC(=O)c2ccccc2C(=O)OCCOc2no[n+]([O-])c2S(=O)(=O)c2ccccc2)/C=C/C(=O)O1
PC-3
  IC50: 130 nM
L02
  IC50: 6200 nM
[1]
  selectivity ratio: 11
HepG2
  IC50: 550 nM
[2]
  Drug metabolism: 89.3 µM
HT-29
  IC50: 230 nM
[3]
  Drug metabolism: 20.6 µM

## C[C@H]1CCC/C=C/[C@@H]2C[C@H](OC(=O)CCC(=O)OCCOc3no[n+]([O-])c3S(=O)(=O)c3ccccc3)C[C@H]2[C@H](OC(=O)CCC(=O)OCCOc2no[n+]([O-])c2S(=O)(=O)c2ccccc2)/C=C/C(=O)O1
PC-3
  IC50: 56 nM
L02
  IC50: 5900 nM
[1]
  selectivity ratio: 12
HepG2
  IC50: 510 nM
[2]
  Drug metabolism: 98.4 µM
HT-29
  IC50: 220 nM
[3]
  Drug metabolism: 19.5 µM

## O=C(O)CCCC(=O)OCCOc1no[n+]([O-])c1S(=O)(=O)c1ccccc1
PC-3
  IC50: 5100 nM
L02
  IC50: 32000 nM
[1]
  selectivity ratio: 8
HepG2
  IC50: 4000 nM
HT-29
  IC50: > 10000 nM
